Measured values from ChEMBL document CHEMBL3627671, “Novel derivatives of nitro-substituted salicylic acids: Synthesis, antimicrobial activity and cytotoxicity” (Bioorg Med Chem, 2015).
pIC50: −log10 of the molar value. In brackets after ≈: the same amount, converted by molar mass.

How the values were obtained:
[1] = test system: Mycobacterium tuberculosis; test: Antimycobacterial activity against Mycobacterium tuberculosis H37Rv 331/88 after 14 days; assay type: functional; details: H37Rv 331/88, 336 h
[2] = test system: Mycobacterium tuberculosis; test: Antimycobacterial activity against Mycobacterium tuberculosis H37Rv 331/88 after 21 days; assay type: functional; details: H37Rv 331/88, 504 h
Mycobacterium avium [3] = test: Antimycobacterial activity against Mycobacterium avium 330/80 after 14 days; assay type: functional; details: 330/80, 336 h
Mycobacterium avium [4] = test: Antimycobacterial activity against Mycobacterium avium 330/80 after 21 days; assay type: functional; details: 330/80, 504 h
Mycobacterium kansasii [5] = test: Antimycobacterial activity against Mycobacterium kansasii 235/80 after 7 days; assay type: functional; details: 235/80, 168 h
Method in brief: (§1)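 Šula's semisynthetic medium micromethod at 37 °C, read after 7, 14 and 21 days. The 1.0 McFarland suspension was diluted 10^-4. MIC determined. 6509/96 is a clinical isolate.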

Mycobacterium kansasii [6] = test: Antimycobacterial activity against Mycobacterium kansasii 235/80 after 14 days; assay type: functional; details: 235/80, 336 h; method in brief: as §1
Mycobacterium kansasii [7] = test: Antimycobacterial activity against Mycobacterium kansasii 235/80 after 21 days; assay type: functional; details: 235/80, 504 h; method in brief: as §1
Mycobacterium kansasii [8] = test: Antimycobacterial activity against Mycobacterium kansasii 6509/96 after 7 days; assay type: functional; details: 6509/96, 168 h; method in brief: as §1
Mycobacterium kansasii [9] = test: Antimycobacterial activity against Mycobacterium kansasii 6509/96 after 14 days; assay type: functional; details: 6509/96, 336 h; method in brief: as §1
Mycobacterium kansasii [10] = test: Antimycobacterial activity against Mycobacterium kansasii 6509/96 after 21 days; assay type: functional; details: 6509/96, 504 h; method in brief: as §1
Staphylococcus aureus [11] = test: Antibacterial activity against Staphylococcus aureus CCM 4516/08 after 24 hrs by microdilution broth method; assay type: functional; details: CCM 4516/08, 24 h
Staphylococcus aureus [12] = test: Antibacterial activity against Staphylococcus aureus CCM 4516/08 after 48 hrs by microdilution broth method; assay type: functional; details: CCM 4516/08, 48 h
Staphylococcus aureus [13] = test: Antibacterial activity against methicillin-resistant Staphylococcus aureus H 5996/08 after 24 hrs by microdilution broth method; assay type: functional; details: H 5996/08, 24 h
Staphylococcus aureus [14] = test: Antibacterial activity against methicillin-resistant Staphylococcus aureus H 5996/08 after 48 hrs by microdilution broth method; assay type: functional; details: H 5996/08, 48 h
[15] = test system: Staphylococcus epidermidis; test: Antibacterial activity against Staphylococcus epidermidis H 6966/08 after 24 hrs by microdilution broth method; assay type: functional; details: H 6966/08, 24 h
Method in brief: (§2)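 Mueller-Hinton broth microdilution (modified M07-A07), pH 7.4 (±0.2). Compounds dissolved in DMSO, tested at final 500 to 0.49 µmol/L. Inoculum in sterile water matched to 0.5 McFarland. Incubated in the dark, humid atmosphere, 35 °C, read at 24 and 48 h visually and at 540 nm. MIC taken as ≥95% growth reduction (IC95) versus control.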

[16] = test system: Staphylococcus epidermidis; test: Antibacterial activity against Staphylococcus epidermidis H 6966/08 after 48 hrs by microdilution broth method; assay type: functional; details: H 6966/08, 48 h; method in brief: as §2
Enterococcus sp. [17] = test: Antibacterial activity against Enterococcus sp. J 14365/08 after 24 hrs by microdilution broth method; assay type: functional; details: J 14365/08, 24 h; method in brief: as §2
Enterococcus sp. [18] = test: Antibacterial activity against Enterococcus sp. J 14365/08 after 48 hrs by microdilution broth method; assay type: functional; details: J 14365/08, 48 h; method in brief: as §2
Escherichia coli [19] = test: Antibacterial activity against Escherichia coli CCM4517 after 24 hrs by microdilution broth method; assay type: functional; details: CCM4517, 24 h; method in brief: as §2
Escherichia coli [20] = test: Antibacterial activity against Escherichia coli CCM4517 after 48 hrs by microdilution broth method; assay type: functional; details: CCM4517, 48 h; method in brief: as §2
Klebsiella pneumoniae [21] = test: Antibacterial activity against Klebsiella pneumoniae D 11750/08 after 24 hrs by microdilution broth method; assay type: functional; details: D 11750/08, 24 h; method in brief: as §2
Klebsiella pneumoniae [22] = test: Antibacterial activity against Klebsiella pneumoniae D 11750/08 after 48 hrs by microdilution broth method; assay type: functional; details: D 11750/08, 48 h; method in brief: as §2
Klebsiella pneumoniae [23] = test: Antibacterial activity against ESBL-positive Klebsiella pneumoniae J 14368/08 after 24 hrs by microdilution broth method; assay type: functional; details: J 14368/08, 24 h; method in brief: as §2
Klebsiella pneumoniae [24] = test: Antibacterial activity against ESBL-positive Klebsiella pneumoniae J 14368/08 after 48 hrs by microdilution broth method; assay type: functional; details: J 14368/08, 48 h; method in brief: as §2
Pseudomonas aeruginosa [25] = test: Antibacterial activity against Pseudomonas aeruginosa CCM 1961 after 24 hrs by microdilution broth method; assay type: functional; details: CCM 1961, 24 h; method in brief: as §2
Pseudomonas aeruginosa [26] = test: Antibacterial activity against Pseudomonas aeruginosa CCM 1961 after 48 hrs by microdilution broth method; assay type: functional; details: CCM 1961, 48 h; method in brief: as §2
Candida albicans [27] = test: Antifungal activity against Candida albicans ATCC 44859 after 24 hrs by microdilution broth method; assay type: functional; details: ATCC 44859, 24 h
Method in brief: (§3)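 CLSI M27-A3 broth microdilution in RPMI 1640 with glutamine, buffered to pH 7.0 with MOPS; DMSO diluent. Yeast inoculum 5 × 10^3 ± 0.2 CFU/mL. Moulds grown on Sabouraud agar 3–10 days before spore harvest, final inoculum 0.5-5 × 10^4 CFU/mL, checked in a Bürker chamber. Incubated dark, humid, 35 °C, read at 24 and 48 h visually and at 540 nm. MIC taken as ≥80% (yeasts) or ≥50% (filamentous) growth reduction versus control.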

Candida albicans [28] = test: Antifungal activity against Candida albicans ATCC 44859 after 48 hrs by microdilution broth method; assay type: functional; details: ATCC 44859, 48 h; method in brief: as §3
Candida tropicalis [29] = test: Antifungal activity against Candida tropicalis 156 after 24 hrs by microdilution broth method; assay type: functional; details: Candida tropicalis, 156, 24 h; method in brief: as §3
Candida tropicalis [30] = test: Antifungal activity against Candida tropicalis 156 after 48 hrs by microdilution broth method; assay type: functional; details: Candida tropicalis, 156, 48 h; method in brief: as §3
Pichia kudriavzevii [31] = test: Antifungal activity against Candida krusei E28 after 24 hrs by microdilution broth method; assay type: functional; details: E28, 24 h; method in brief: as §3
Pichia kudriavzevii [32] = test: Antifungal activity against Candida krusei E28 after 48 hrs by microdilution broth method; assay type: functional; details: E28, 48 h; method in brief: as §3
Nakaseomyces glabratus [33] = test: Antifungal activity against Candida glabrata 20/I after 24 hrs by microdilution broth method; assay type: functional; method in brief: as §3
Nakaseomyces glabratus [34] = test: Antifungal activity against Candida glabrata 20/I after 48 hrs by microdilution broth method; assay type: functional; method in brief: as §3
Trichosporon asahii [35] = test: Antifungal activity against Trichosporon asahii 1188 after 24 hrs by microdilution broth method; assay type: functional; details: Trichosporon asahii, 1188, 24 h; method in brief: as §3
Trichosporon asahii [36] = test: Antifungal activity against Trichosporon asahii 1188 after 48 hrs by microdilution broth method; assay type: functional; details: Trichosporon asahii, 1188, 48 h; method in brief: as §3
Aspergillus fumigatus [37] = test: Antifungal activity against Aspergillus fumigatus 231 after 24 hrs by microdilution broth method; assay type: functional; details: Aspergillus fumigatus, 231, 24 h; method in brief: as §3
Aspergillus fumigatus [38] = test: Antifungal activity against Aspergillus fumigatus 231 after 48 hrs by microdilution broth method; assay type: functional; details: Aspergillus fumigatus, 231, 48 h; method in brief: as §3
Lichtheimia corymbifera [39] = test: Antifungal activity against Absidia corymbifera 272 after 24 hrs by microdilution broth method; assay type: functional; details: Lichtheimia corymbifera, 272, 24 h; method in brief: as §3
Lichtheimia corymbifera [40] = test: Antifungal activity against Absidia corymbifera 272 after 48 hrs by microdilution broth method; assay type: functional; details: Lichtheimia corymbifera, 272, 48 h; method in brief: as §3
[41] = test system: Trichophyton mentagrophytes; test: Antifungal activity against Trichophyton mentagrophytes 445 after 24 hrs by microdilution broth method; assay type: functional; details: Trichophyton mentagrophytes, 445, 24 h
[42] = test system: Trichophyton mentagrophytes; test: Antifungal activity against Trichophyton mentagrophytes 445 after 48 hrs by microdilution broth method; assay type: functional; details: Trichophyton mentagrophytes, 445, 48 h
HepG2 = test: Cytotoxicity against human HepG2 cells after 24 hrs […]; assay type: cell-based; details: HepG2, 24 h
[43] = Selectivity index, ratio of CI50 for human HepG2 cells to MIC100 for Mycobacterium tuberculosis H37Rv 331/88

## O=C(Nc1cc(C(F)(F)F)cc(C(F)(F)F)c1)c1cc([N+](=O)[O-])ccc1O
[1]
  MIC: 16 µM (≈ 6.31 µg/mL)
[2]
  MIC: 16 µM (≈ 6.31 µg/mL)
Mycobacterium avium [3]
  MIC: 32 µM (≈ 12.6 µg/mL)
Mycobacterium avium [4]
  MIC: 32 µM (≈ 12.6 µg/mL)
Mycobacterium kansasii [5]
  MIC: 16 µM (≈ 6.31 µg/mL)
Mycobacterium kansasii [6]
  MIC: 32 µM (≈ 12.6 µg/mL)
Mycobacterium kansasii [7]
  MIC: 32 µM (≈ 12.6 µg/mL)
Mycobacterium kansasii [8]
  MIC: 16 µM (≈ 6.31 µg/mL)
Mycobacterium kansasii [9]
  MIC: 32 µM (≈ 12.6 µg/mL)
Mycobacterium kansasii [10]
  MIC: 32 µM (≈ 12.6 µg/mL)
Staphylococcus aureus [11]
  MIC: 3.9 µM (≈ 1.54 µg/mL)
Staphylococcus aureus [12]
  MIC: 3.9 µM (≈ 1.54 µg/mL)
Staphylococcus aureus [13]
  MIC: 7.81 µM (≈ 3.08 µg/mL)
Staphylococcus aureus [14]
  MIC: 7.81 µM (≈ 3.08 µg/mL)
[15]
  MIC: 15.6 µM (≈ 6.16 µg/mL)
[16]
  MIC: 15.6 µM (≈ 6.16 µg/mL)
Enterococcus sp. [17]
  MIC: 500 µM (≈ 197 µg/mL)
Enterococcus sp. [18]
  MIC: 500 µM (≈ 197 µg/mL)
Escherichia coli [19]
  MIC: > 500 µM
Escherichia coli [20]
  MIC: > 500 µM
Klebsiella pneumoniae [21]
  MIC: > 500 µM
Klebsiella pneumoniae [22]
  MIC: > 500 µM
Klebsiella pneumoniae [23]
  MIC: > 500 µM
Klebsiella pneumoniae [24]
  MIC: > 500 µM
Pseudomonas aeruginosa [25]
  MIC: > 500 µM
Pseudomonas aeruginosa [26]
  MIC: > 500 µM
Candida albicans [27]
  MIC: > 500 µM
Candida albicans [28]
  MIC: > 500 µM
Candida tropicalis [29]
  MIC: > 500 µM
Candida tropicalis [30]
  MIC: > 500 µM
Pichia kudriavzevii [31]
  MIC: > 500 µM
Pichia kudriavzevii [32]
  MIC: > 500 µM
Nakaseomyces glabratus [33]
  MIC: > 500 µM
Nakaseomyces glabratus [34]
  MIC: > 500 µM
Trichosporon asahii [35]
  MIC: > 500 µM
Trichosporon asahii [36]
  MIC: > 500 µM
Aspergillus fumigatus [37]
  MIC: > 500 µM
Aspergillus fumigatus [38]
  MIC: > 500 µM
Lichtheimia corymbifera [39]
  MIC: > 500 µM
Lichtheimia corymbifera [40]
  MIC: > 500 µM
[41]
  MIC: > 500 µM
[42]
  MIC: > 500 µM
HepG2
  pIC50: 4.86
[43]
  Selectivity Index: 0.869
